Measurements: ChEMBL document CHEMBL1123063, “Mechanism-based inactivation of N-arylhydroxamic acid N,O-acyltransferase by 7-substituted-N-hydroxy-2-acetamidofluorenes” (J Med Chem, 1985)

Key:
Cricetinae gen. sp. [1] = experiment: Percent protection from inactivation of AHAT was determined using L-methionine; assay type: functional, Cricetulus griseus; design: concentration or dose not given beside the values
Method in brief: (§1)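 Run as in the inactivation kinetics: hamster hepatic AHAT was preincubated at 37 °C with a saturating inactivator concentration for 2–20 min (to maximal inactivation). Nucleophile was present at 10 mM (L-cysteine, L-methionine, glutathione, guanosine phosphate) or tRNA at 1 mg/mL. Remaining AAB transacetylation activity was then measured. Protection = percent remaining activity with minus without nucleophile. Mean ± SE of three experiments.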

Cricetinae gen. sp. [2] = experiment: Percent protection from inactivation of AHAT was determined using L-cysteine; assay type: functional, Cricetulus griseus; design: concentration or dose not given beside the values; method in brief: as §1
[3] = Ratio of apparent inactivation rate constant to apparent dissociation (binding) rate constant was determined
Hamster = experiment: Activity measured as 4-aminoazobenzene (AAB) transacetylation rate with partially purified hamster hepatic enzyme; assay type: ADME; conditions: cricetinae, in vitro
Method in brief: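 Hamster liver (male golden Syrian) 105000g supernatant, ammonium sulfate-fractionated (two- to three-fold), in 0.05 M sodium pyrophosphate pH 7, 1 mM DTT with KCl. 2-min 37 °C equilibration, then hydroxamic acid plus AAB added. Final: 1.0 mM donor, 0.15 mM AAB, 1.0 mg/mL protein, 2.0 min (exceptions: 0.5–0.6 mM donor, 3.5 min). TCA/EtOH stop, A497. Mean ± SE, N = 15–30.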

Cricetinae gen. sp. [4] = experiment: Percent protection from inactivation of AHAT was determined using t-RNA; assay type: functional, Cricetulus griseus; design: concentration or dose not given beside the values; method in brief: as §1
Cricetinae gen. sp. [5] = experiment: Percent protection from inactivation of AHAT was determined using guanosine phosphate; assay type: functional, Cricetulus griseus; design: concentration or dose not given beside the values; method in brief: as §1
Cricetinae gen. sp. [6] = experiment: Percent protection from inactivation of AHAT was determined using glutathione; assay type: functional, Cricetulus griseus; design: concentration or dose not given beside the values; method in brief: as §1
[7] = Apparent inactivation rate constant was evaluated
Method in brief: (§2)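 Partially purified hamster hepatic AHAT was preincubated at 37 °C in pyrophosphate buffer pH 7, 1 mM DTT, KCl, with five inactivator concentrations (0.005–1.0 mM final) for five preincubation periods (1–15 min). Remaining AAB transacetylation activity was then assayed. kobsd came from semilog plots of percent remaining activity vs. time. k_i and K_D came from double-reciprocal plots of kobsd vs. concentration. Three experiments, each in triplicate.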

[8] = Apparent dissociation (binding) rate constant was evaluated; assay type: ADME; method in brief: as §2
[9] = test system: N-arylhydroxamic acid N,O-acyltransferase (Mesocricetus auratus); experiment: Percent protection from inactivation of AHAT was determined using guanosine phosphate
[10] = test system: N-arylhydroxamic acid N,O-acyltransferase (Mesocricetus auratus); experiment: Percent protection from inactivation of AHAT was determined using glutathione
[11] = test system: N-arylhydroxamic acid N,O-acyltransferase (Mesocricetus auratus); experiment: Percent protection from inactivation of AHAT was determined using L-methionine
[12] = test system: N-arylhydroxamic acid N,O-acyltransferase (Mesocricetus auratus); experiment: Percent protection from inactivation of AHAT was determined using t-RNA
[13] = test system: N-arylhydroxamic acid N,O-acyltransferase (Mesocricetus auratus); experiment: Percent protection from inactivation of AHAT was determined using L-cysteine

## CC(=O)N(O)c1ccc2c(c1)Cc1cc(F)ccc1-2
Cricetinae gen. sp. [1]
  Protection: 38.2%
Cricetinae gen. sp. [2]
  Protection: 54.5%
[3]
  kinact/KI: 334 M⁻¹ s⁻¹
Hamster
  Rate: 26.8 nmol/mg/min
Cricetinae gen. sp. [4]
  Protection: 17.6%
Cricetinae gen. sp. [5]
  Protection: 58.4%
Cricetinae gen. sp. [6]
  Protection: 55.2%
[7]
  kinact: 2.59 min⁻¹
[8]
  Kd: 129 µM

## CC(=O)N(O)c1ccc2c(c1)Cc1cc(Cl)ccc1-2
[3]
  kinact/KI: 258 M⁻¹ s⁻¹
Hamster
  Rate: 20.1 nmol/mg/min
[7]
  kinact: 0.76 min⁻¹
[8]
  Kd: 48.8 µM

## CC(=O)c1ccc2c(c1)Cc1cc(N(O)C(C)=O)ccc1-2
Cricetinae gen. sp. [1]
  Protection: 0.3%
Cricetinae gen. sp. [2]
  Protection: 32.4%
[3]
  kinact/KI: 10400 M⁻¹ s⁻¹
Hamster
  Rate: 13.7 nmol/mg/min
Cricetinae gen. sp. [4]
  Protection: 8.3%
Cricetinae gen. sp. [5]
  Protection: 1.4%
Cricetinae gen. sp. [6]
  Protection: 26.3%
[7]
  kinact: 0.25 min⁻¹
[8]
  Kd: 0.4 µM

## COc1ccc2c(c1)Cc1cc(N(O)C(C)=O)ccc1-2
Cricetinae gen. sp. [1]
  Protection: 28.3%
Cricetinae gen. sp. [2]
  Protection: 47.6%
[3]
  kinact/KI: 1770 M⁻¹ s⁻¹
Hamster
  Rate: 10.9 nmol/mg/min
Cricetinae gen. sp. [4]
  Protection: 32.2%
Cricetinae gen. sp. [5]
  Protection: 54.9%
Cricetinae gen. sp. [6]
  Protection: 46.1%
[7]
  kinact: 3.73 min⁻¹
[8]
  Kd: 35.1 µM

## CC(=O)N(O)c1ccc2c(c1)Cc1cc(I)ccc1-2
[3]
  kinact/KI: 2900 M⁻¹ s⁻¹
Hamster
  Rate: 5.3 nmol/mg/min
[7]
  kinact: 0.07 min⁻¹
[8]
  Kd: 0.4 µM

## CCOc1ccc2c(c1)Cc1cc(N(O)C(C)=O)ccc1-2
[9]
  Protection: 21.3%
[3]
  kinact/KI: 2940 M⁻¹ s⁻¹
[10]
  Protection: 39.4%
Hamster
  Rate: 9.6 nmol/mg/min
[11]
  Protection: 43.3%
[12]
  Protection: 19.2%
[13]
  Protection: 34.2%
[7]
  kinact: 0.67 min⁻¹
[8]
  Kd: 3.8 µM

## CC(=O)N(O)c1ccc2c(c1)Cc1cc(C#N)ccc1-2
Cricetinae gen. sp. [1]
  Protection: 8%
Cricetinae gen. sp. [2]
  Protection: 35.9%
[3]
  kinact/KI: 37.5 M⁻¹ s⁻¹
Hamster
  Rate: 16.5 nmol/mg/min
Cricetinae gen. sp. [4]
  Protection: 2.9%
Cricetinae gen. sp. [5]
  Protection: 5.9%
Cricetinae gen. sp. [6]
  Protection: 30.5%
[7]
  kinact: 0.09 min⁻¹
[8]
  Kd: 40 µM

## CCCCOc1ccc2c(c1)Cc1cc(N(O)C(C)=O)ccc1-2
Cricetinae gen. sp. [1]
  Protection: 8.1%
Cricetinae gen. sp. [2]
  Protection: 9.3%
[3]
  kinact/KI: 1690 M⁻¹ s⁻¹
Hamster
  Rate: 4.6 nmol/mg/min
Cricetinae gen. sp. [4]
  Protection: 18%
Cricetinae gen. sp. [5]
  Protection: 18.9%
Cricetinae gen. sp. [6]
  Protection: 6%
[7]
  kinact: 0.58 min⁻¹
[8]
  Kd: 5.7 µM

## CC(=O)N(O)c1ccc2c(c1)Cc1cc(Br)ccc1-2
Cricetinae gen. sp. [1]
  Protection: 6.6%
Cricetinae gen. sp. [2]
  Protection: 31.1%
[3]
  kinact/KI: 620 M⁻¹ s⁻¹
Hamster
  Rate: 20.5 nmol/mg/min
Cricetinae gen. sp. [4]
  Protection: 0%
Cricetinae gen. sp. [5]
  Protection: 26.9%
Cricetinae gen. sp. [6]
  Protection: 34.7%
[7]
  kinact: 0.22 min⁻¹
[8]
  Kd: 5.9 µM

## CC(=O)N(O)c1ccc2c(c1)Cc1ccccc1-2
Cricetinae gen. sp. [1]
  Protection: 23.1%
Cricetinae gen. sp. [2]
  Protection: 39.1%
[3]
  kinact/KI: 360 M⁻¹ s⁻¹
Hamster
  Rate: 20.9 nmol/mg/min
Cricetinae gen. sp. [4]
  Protection: 1.9%
Cricetinae gen. sp. [5]
  Protection: 34.9%
Cricetinae gen. sp. [6]
  Protection: 15.7%
[7]
  kinact: 1.95 min⁻¹
[8]
  Kd: 88.8 µM
